According to ChEMBL document CHEMBL1132570, “Synthesis of cytotoxic indenoisoquinoline topoisomerase I poisons” (1999):

Legend:
UACC-62 = test: In vitro cytotoxicity against UACC-62 (Human melanoma) cell line.; type: functional
How it was run: (§1)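 GI50 = concentration giving 50% growth inhibition, from a screen of about 55 human cancer cell lines over a 10^-8 to 10^-4 M test range. Values come from two determinations where a population standard deviation is shown, otherwise from single determinations.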

MDA-MB-435 [1] = test: In vitro cytotoxicity against MDA-MB-435 (Human breast cancer) cell line.; type: functional; how it was run: as §1
HCT-116 = test: Cytotoxicity against colon HCT116 human cancer cell line.; type: functional; how it was run: as §1
[2] = target: T1, DNA topoisomerase 1 (Homo sapiens) (UniProt P11387); test: The activity was examined against DNA topoisomerase I mediated DNA cleavage using 3''-End-labelled 161 BP plasmid DNA.+/- indicates less than 20% of the activity of 1 uM camptothecin
T1 sequence (whole entry): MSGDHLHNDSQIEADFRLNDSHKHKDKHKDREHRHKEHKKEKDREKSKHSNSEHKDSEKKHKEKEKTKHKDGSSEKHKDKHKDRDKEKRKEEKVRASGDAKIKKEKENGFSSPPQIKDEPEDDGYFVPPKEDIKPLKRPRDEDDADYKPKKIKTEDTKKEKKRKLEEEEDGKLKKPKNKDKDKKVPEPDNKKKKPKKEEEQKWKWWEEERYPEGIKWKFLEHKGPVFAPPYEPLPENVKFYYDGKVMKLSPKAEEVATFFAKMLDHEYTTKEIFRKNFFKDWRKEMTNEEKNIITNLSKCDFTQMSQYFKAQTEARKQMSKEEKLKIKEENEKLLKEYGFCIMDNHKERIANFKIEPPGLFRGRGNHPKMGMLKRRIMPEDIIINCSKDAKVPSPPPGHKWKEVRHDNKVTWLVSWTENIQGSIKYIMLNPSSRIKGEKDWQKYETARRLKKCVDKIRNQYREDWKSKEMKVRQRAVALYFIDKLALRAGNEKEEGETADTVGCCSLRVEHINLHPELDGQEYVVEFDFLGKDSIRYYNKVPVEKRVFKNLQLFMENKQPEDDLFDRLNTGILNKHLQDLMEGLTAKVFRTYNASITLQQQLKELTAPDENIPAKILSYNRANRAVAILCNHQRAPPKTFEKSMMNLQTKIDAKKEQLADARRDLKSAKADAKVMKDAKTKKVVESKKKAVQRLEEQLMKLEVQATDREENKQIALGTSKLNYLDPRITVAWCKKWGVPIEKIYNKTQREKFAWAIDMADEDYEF
How it was run: (§2)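 A 161 bp PvuII–HindIII fragment of pBluescript SK(–) was 3'-end-labeled at the HindIII site with [α-32P]dCTP by Klenow fill-in. About 50 000 dpm per reaction was incubated with top1 and drug (0.1–300 μM) at 30 °C for 30 min, then stopped with 0.5% SDS (final). Products were run on 16% polyacrylamide/7 M urea gels at 51 °C and imaged by phosphorimager.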

OVCAR-3 = test: Cytotoxicity against ovarian OVCAR-3 human cancer cell line.; type: functional; how it was run: as §1
DU-145 = test: Cytotoxicity against prostate DU-145 human cancer cell line.; type: functional; how it was run: as §1
HOP-62 = test: Cytotoxicity against lung HOP-62 human cancer cell line.; type: functional; how it was run: as §1
SF-539 = test: Compound was tested for its cytotoxicity against CNS SF-539 Human cancer cell line; type: functional; how it was run: as §1
SN12C = test: In vitro cytotoxicity against SN12C (Human renal cancer) cell line.; type: functional; how it was run: as §1
[3] = target: T1, DNA topoisomerase 1 (Homo sapiens); test: The activity was examined against DNA topoisomerase I mediated DNA cleavage using 3'-End-labelled 161 BP plasmid DNA. 0 indicates inactive; how it was run: as §2
[4] = target: T1, DNA topoisomerase 1 (Homo sapiens); test: The activity was examined against DNA topoisomerase I mediated DNA cleavage using 3'-End-labelled 161 BP plasmid DNA.0 indicates inactive; how it was run: as §2
[5] = target: T1, DNA topoisomerase 1 (Homo sapiens); test: The activity was examined against DNA topoisomerase I mediated DNA cleavage using 3''-End-labelled 161 BP plasmid DNA.+ indicates between 20 and 50% of the activity of 1 uM camptothecin; how it was run: as §2
MDA-MB-435 [6] = test: Compound was tested for its cytotoxicity against breast MDA-MB-435 Human cancer cell line; type: functional; how it was run: as §1
[7] = target: T1, DNA topoisomerase 1 (Homo sapiens); test: The activity was examined against DNA topoisomerase I mediated DNA cleavage using 3''-End-labelled 161 BP plasmid DNA. +/- indicates less than 20% of the activity of 1 uM camptothecin; how it was run: as §2
[8] = target: T1, DNA topoisomerase 1 (Homo sapiens); test: The activity was examined against DNA topoisomerase I mediated DNA cleavage using 3''-End-labelled 161 BP plasmid DNA. + indicates between 20 and 50% of the activity of 1 uM camptothecin; how it was run: as §2

SMILES | GI50 (UACC-62) [µM] | GI50 (MDA-MB-435 [1]) [µM] | GI50 (HCT-116) [µM] | Top1 cleavage activity [2] | GI50 (OVCAR-3) [µM] | GI50 (DU-145) [µM] | GI50 (HOP-62) [µM] | GI50 (SF-539) [µM] | GI50 (SN12C) [µM] | Top1 cleavage activity [3] | Top1 cleavage activity [4] | Top1 cleavage activity [5] | GI50 (MDA-MB-435 [6]) [µM] | Top1 cleavage activity [7] | Top1 cleavage activity [8]
CCN1C(=O)c2cc(OC)c(OC)cc2[C@H]2C(=O)c3cc4c(cc3[C@H]21)OCO4 | 0.18 | 0.45 | 0.29 | +/- | 0.44 | 0.42 | 0.29 | – | – | – | – | – | – | – | –
CCN1C(=O)c2cc(OC)c(OC)cc2[C@@H]2[C@H]1c1cc3c(cc1[C@@H]2O)OCO3 | – | > 100 | > 100 | – | > 100 | > 100 | > 100 | > 100 | > 100 | 0 | – | – | – | – | –
COc1cc2c3c(n(C)c(=O)c2cc1OC)-c1cc(OCc2ccccc2)c(OCc2ccccc2)cc1C3=O | > 100 | > 100 | 80 | – | 58 | > 100 | 46 | 39 | > 100 | – | 0 | – | – | – | –
CC[n+]1cc2cc(OC)c(OC)cc2c2c1-c1cc3c(cc1C2)OCO3 | – | 14 | 13 | – | 1.9 | 58 | 22 | 56 | 2.7 | – | – | – | – | – | –
O=C(O)CCCn1c2c(c3ccccc3c1=O)C(=O)c1ccccc1-2 | 73 | > 100 | 40 | – | > 100 | 48 | 87 | – | 27 | – | – | – | – | – | –
CCCCn1c2c(c3cc(OC)c(OC)cc3c1=O)C(=O)c1cc3c(cc1-2)OCO3 | 21 | > 100 | 45 | – | 78 | 16 | 16 | – | – | – | – | 20-50% of the activity of 1 uM camptothecin | – | – | –
C=CCN1C(=O)c2cc(OC)c(OC)cc2[C@H]2C(=O)c3cc4c(cc3[C@H]21)OCO4 | 0.38 | – | 0.34 | – | 1.78 | 0.77 | 0.36 | – | – | 0 | – | – | 1.4 | – | –
COc1cc2c3c(n(C)c(=O)c2cc1OC)-c1cc2c(cc1C3=O)OCO2 | 4.2 | 96 | 35 | – | – | 37 | 1.3 | 41 | 68 | – | – | – | – | – | –
O=C1c2ccccc2-c2oc(=O)c3ccccc3c21 | > 100 | > 100 | > 100 | – | > 100 | > 100 | > 100 | > 100 | > 100 | 0 | – | – | – | – | –
COc1cc2c(cc1OC)[C@H]1C(=O)c3cc4c(cc3[C@H]1N(C)C2=O)OCO4 | 0.42 | 17 | 2 | – | 6.7 | 4.1 | 9.4 | 3.1 | 2.1 | – | – | – | – | +/- | –
COC(=O)Cn1c2c(c3ccccc3c1=O)C(=O)c1ccccc1-2 | > 100 | > 100 | – | – | > 100 | > 100 | – | > 100 | > 100 | 0 | – | – | – | – | –
O=C1c2ccccc2-c2c1c1ccccc1c(=O)n2CCCCCO | 14.3 | 41 | 3.9 | – | 93 | 3.4 | 4.4 | – | – | – | – | – | – | – | 20-50% of the activity of 1 uM camptothecin
Cn1c2c(c3ccccc3c1=O)C(=O)c1cc3c(cc1-2)OCO3 | > 100 | – | 54 | – | > 100 | > 100 | 22 | – | > 100 | – | – | 20-50% of the activity of 1 uM camptothecin | – | – | –
